# Reference: PMC12818350 (Nature Biotechnology, 2025)
# Non-standard residues stand in square brackets, D forms with d. No end group written: not given here.
# What was measured:
# S. aureus SH1000 [1] = assay: MIC assay; assay type: cell-based, Staphylococcus aureus
# HEK239 cells = assay: Human cell toxicity assay; assay type: cell-based; settings: MTT, 48 h, 32 and 3.2 µg ml−1, duplicate wells; three biologically independent replicates
# Procedure, shortened: (§1)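 Cells grown in DMEM with 10% FBS, penicillin–streptomycin, glutamine and nonessential amino acids, and seeded in exponential phase at 5,000 per well, 37 °C, 5% CO2. Compound added from a DMSO stock in phenol red-free DMEM (final DMSO 0.5% or 0.05%). Vehicle sets 100% viability; camptothecin 40 µg ml−1 sets 0%. MTT added for 4 h, solubilized overnight, A570 read, normalized to percentage survival.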
# HeLa cells = assay: Human cell toxicity assay; assay type: cell-based; settings: MTT, 48 h, 32 and 3.2 µg ml−1, duplicate wells; three biologically independent replicates
# Procedure, shortened: as §1
# S. aureus ClpX = S. aureus ClpX (Staphylococcus aureus, UniProt Q2FXQ7); assay: Isothermal titration calorimetry; assay type: binding; settings: 25 °C, ~30 μM His-ClpX, ~300 μM ligand
# S. aureus SH1000 [2] = assay: Mutant isolation by direct plating; assay type: cell-based, Staphylococcus aureus; settings: 8× MIC, ~1 × 10^7 cells per ml, LB, 30 °C, overnight
# Sequence of S. aureus ClpX (Q2FXQ7 whole entry): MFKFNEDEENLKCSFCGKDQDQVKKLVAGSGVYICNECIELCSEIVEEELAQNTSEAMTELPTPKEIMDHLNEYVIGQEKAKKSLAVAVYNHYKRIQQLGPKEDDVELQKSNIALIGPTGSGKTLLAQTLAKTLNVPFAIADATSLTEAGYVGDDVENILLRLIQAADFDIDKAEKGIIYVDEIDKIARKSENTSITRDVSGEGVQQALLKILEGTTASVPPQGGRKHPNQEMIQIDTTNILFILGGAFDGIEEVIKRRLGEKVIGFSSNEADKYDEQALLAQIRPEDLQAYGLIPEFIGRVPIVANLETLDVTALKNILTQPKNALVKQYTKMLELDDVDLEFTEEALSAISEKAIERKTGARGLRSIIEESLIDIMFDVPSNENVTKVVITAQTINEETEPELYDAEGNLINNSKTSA
substance,measurement,setting,value
"[dT]PFYL (also: lariat or depsi (positions not given here)) [synBNP 27, trigintamicin]",antibiotic activity after shifting the assay conditions to 37 °C (in words),"S. aureus SH1000 [1]; S. aureus, 37 °C instead of 30 °C",abolished
same,antibiotic activity against S. aureus (in words),"S. aureus SH1000 [1]; resolved trigintamicin isomers after resynthesis, 30 °C",showing antibiotic activity
same,human cell toxicity (in words),HEK239 cells,human cell cytotoxicity
same,human cell toxicity (in words),HeLa cells,human cell cytotoxicity
same,binding to ClpX by ITC (in words),S. aureus ClpX,bound ClpX
same,resistant mutants by direct plating,S. aureus SH1000 [2],generated resistant mutants
